Data set [1] relates to Homo sapiens. Description: Antimetastatic activity against human PSC xenografted in BALB/c nu/nu mouse co-implanted with human AsPC1 cells assessed as reduction in metastasis lesions in liver at 10 mg/kg/day, ip measured after 28 days post first dose by microscopic analysis. Format: functional, organism-based. The gist of the method:
(§1)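 Female athymic BALB/c nu/nu mice, 6–8 weeks old. 1×10^6 AsPC-1 and 1×10^6 human pancreatic stellate cells in 50 µL PBS injected into the pancreatic tail. Treatment randomized on day 7 (n = 4/group) for 4 weeks: 10 mg/kg/day ip in 50 mM sodium acetate pH 5.5/10% DMSO/1% Kolliphor HS-15, or gemcitabine 75 mg/kg by oral gavage twice weekly, or vehicle. At kill, liver scored for visible macrometastases, fixed in formalin, and 4 µm sections stained with H&E. Chi-square test.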
A general note: A xenograft is tissue or cells of one species grown in another, often human tumour cells in immunodeficient mice.

A further data set relates to HT-1080. Nature of the data set: Antimetastatic activity against luciferase-tagged human HT1080 cells xenografted in NOD.Cg-Prkdc-IL2rg<tm1Wjl>SzJAusb mouse assessed as inhibition of late-stage lung metastasis at 7.5 mg/kg/day, ip administered […] measured day 21. Type of data set: functional. Particulars: HT-1080, ip. The gist of the method: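 2.5 × 10^5 luciferase-tagged HT-1080 cells in PBS given by lateral tail vein on day 0. Daily ip dosing at 7.5 mg/kg from day -1 to day 20 (vehicle 50 mM acetate pH 5.5, 7.5% DMSO, 0.75% Tween80). Lungs harvested at day 21, homogenized, and tumour burden measured by luciferase assay. n = 4–6; one-way ANOVA with Dunnett's test.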

Data set [2] concerns the target T1, Trypsin (Homo sapiens, UniProt P07477+P07478+P35030). Description: Inhibition of trypsin (unknown origin) at 10 nM to 33.3 uM after 30 mins by gel-based ABPP assay. Type of data set: protein assay.
A further data set has as its system ASPC1. Description: Antimetastatic activity against human AsPC1 cells xenografted in BALB/c nu/nu mouse co-implanted with human PSC assessed as reduction in metastasis lesions in liver at 10 mg/kg/day, ip measured after 28 days post first dose by microscopic analysis. Type of data set: functional, organism-based. Put shortly: as §1
The next data set has as its system MDA-MB-231. Description: Cytotoxicity against human MDA-MB-231 cells assessed as reduction in cell viability after 48 hrs by CellTiter 96 Aqueous One solution cell proliferation assay. Type of data set: functional, cell-based. Conditions: MDA-MB-231, 48 h. Put shortly:
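Cells grown in DMEM high glucose with 10% heat-inactivated FCS, seeded at 5000/well and left 18 h. Compounds added at 1 nM–100 µM final (0.2% vehicle), n = 4 wells per concentration, with colour blanks. After 48 h, MTS reagent added for 2 h and A490 read. IC50 from a variable-slope sigmoidal fit.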

The target of another data set is Plasma kallikrein (Homo sapiens, UniProt P03952). Description: Inhibition of plasma kallikrein (unknown origin) at 10 nM to 33.3 uM after 30 mins by gel-based ABPP assay.
Data set [3] relates to Homo sapiens. Nature of the data set: Antitumor activity against human PSC xenografted in BALB/c nu/nu mouse co-implanted with human AsPC1 cells assessed as reduction in tumor volume at 10 mg/kg/day, ip measured after 28 days post first dose. Type of data set: functional, organism-based. Put shortly:
(§2)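 Orthotopic AsPC-1 plus human stellate cell co-implant (1×10^6 each) in the pancreatic tail of female nude BALB/c nu/nu mice. From day 7, dosed for 4 weeks (n = 4/group) with 10 mg/kg/day ip in acetate pH 5.5/DMSO/Kolliphor vehicle, or gemcitabine 75 mg/kg gavage twice weekly. Tumors resected at 4 weeks after first injection and measured with calipers by two observers. Volume = 1/2(length×breadth×width). Mean ± SEM.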

Data set [4] concerns Homo sapiens. Nature of the data set: Antitumor activity against human AsPC1 cells xenografted in BALB/c nu/nu mouse co-implanted with human PSC assessed as reduction in tumor volume at 10 mg/kg/day, ip measured after 28 days post first dose. Format: functional, organism-based. Put shortly:
as §2

The target in data set [5] is T1, Trypsin. Nature of the data set: Inhibition of trypsin (unknown origin) using chromogenic H-D-Ile-L-Pro-L-Arg-p-nitoraniline as substrate by […]. Format: protein assay.
Data set [6] deals with T2, Epithelial sodium channel subunit beta (Homo sapiens, UniProt P51168).
T2 sequence (P51168 whole entry): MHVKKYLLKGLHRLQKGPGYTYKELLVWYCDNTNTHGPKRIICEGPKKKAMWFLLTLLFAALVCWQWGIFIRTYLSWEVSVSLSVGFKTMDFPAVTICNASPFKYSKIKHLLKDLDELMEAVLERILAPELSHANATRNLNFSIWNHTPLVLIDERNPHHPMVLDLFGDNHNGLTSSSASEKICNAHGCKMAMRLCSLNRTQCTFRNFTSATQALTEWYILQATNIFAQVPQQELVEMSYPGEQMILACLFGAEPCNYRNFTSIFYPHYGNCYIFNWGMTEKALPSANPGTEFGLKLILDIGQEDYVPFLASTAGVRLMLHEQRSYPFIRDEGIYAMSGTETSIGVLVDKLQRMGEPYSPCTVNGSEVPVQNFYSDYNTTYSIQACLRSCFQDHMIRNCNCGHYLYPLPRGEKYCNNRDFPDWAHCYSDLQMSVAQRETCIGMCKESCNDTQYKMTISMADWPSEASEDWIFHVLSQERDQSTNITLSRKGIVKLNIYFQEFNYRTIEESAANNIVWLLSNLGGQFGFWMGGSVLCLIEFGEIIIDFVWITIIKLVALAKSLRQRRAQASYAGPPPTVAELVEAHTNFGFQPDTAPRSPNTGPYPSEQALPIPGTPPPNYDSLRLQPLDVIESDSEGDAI
Nature of the data set: Inhibition of S-3969-stimulated recombinant human ENaC beta subunit expressed in HEK293 cells at 10 uM preincubated for 5 mins followed by S-3969 stimulation by FLIPR assay. Format: cell-based. Particulars: hek293, 10 µM. The gist of the method:
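HEK-293 cells transfected with human ENaC α, β and γ cDNA together, plated at 20 000 cells/well, incubated overnight at 37 °C. Loaded with membrane-potential red dye for 30 min at 37 °C. Compound preincubated 5 min in HEPES-buffered salt solution (pH 7.4, 0.3% DMSO), then stimulated with 1 µM S-3969, read on FLIPR. Signal normalized to agonist alone (100%) and agonist plus 30 µM benzamil (0%). n = 4 wells.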

The source made the active and inactive calls. The rule behind the calls is not given here.

A word on the inhibition in vivo: it is the change of the read-out against control, counted positive when it falls. What is called IC50 is the concentration that gives 50% inhibition.

Sequence of Plasma kallikrein (P03952 20-390 limits assumed): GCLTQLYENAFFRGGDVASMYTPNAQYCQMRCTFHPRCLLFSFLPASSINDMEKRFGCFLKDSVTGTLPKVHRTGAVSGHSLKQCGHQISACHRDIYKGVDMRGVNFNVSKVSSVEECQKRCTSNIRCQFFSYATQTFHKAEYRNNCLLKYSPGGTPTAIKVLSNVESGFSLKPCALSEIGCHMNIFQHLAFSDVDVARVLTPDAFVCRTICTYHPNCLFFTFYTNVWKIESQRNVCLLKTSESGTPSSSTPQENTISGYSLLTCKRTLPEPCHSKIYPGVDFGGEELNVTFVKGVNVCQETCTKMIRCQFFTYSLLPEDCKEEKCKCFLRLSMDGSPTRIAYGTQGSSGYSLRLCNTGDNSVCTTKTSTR
Sequence of Plasma kallikrein (P03952 391-638 limits assumed): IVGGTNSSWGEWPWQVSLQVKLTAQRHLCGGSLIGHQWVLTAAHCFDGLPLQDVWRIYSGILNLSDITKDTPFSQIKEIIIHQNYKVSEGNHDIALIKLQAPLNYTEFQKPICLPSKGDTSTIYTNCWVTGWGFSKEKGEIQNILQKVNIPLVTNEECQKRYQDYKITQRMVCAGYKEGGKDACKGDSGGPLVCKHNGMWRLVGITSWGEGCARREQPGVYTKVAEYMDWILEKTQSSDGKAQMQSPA

Turning to `COc1ncc(-c2nc(C(=O)NC(=N)N)c(N)nc2N2CCCCCC2)cn1`, the result in the data set on Homo sapiens [1], in the data set with ASPC1, with Homo sapiens [3] and in the data set on Homo sapiens [4] was Active. In addition, in the data set on HT-1080, the inhibition in vivo at 7.5 mg/kg/day is 33%. For the same compound, the inhibition result on Trypsin [2] and at Plasma kallikrein was “Active” each time. The IC50 in the data set with MDA-MB-231 is more than 100 µM.

As for `N=C(N)NC(=O)c1nc(Cl)c(N2CCCCCC2)nc1N` [N,N-HEXAMETHYLENEAMILORIDE], the IC50 against Trypsin [5] is more than 10 µM; with MDA-MB-231, 27.3 µM. Further, the “inhibition (INH)” value in [6] is reported as “Not Active”.

Take `N=C(N)NC(=O)c1nc(-c2cc3ccccc3o2)c(N2CCCCCC2)nc1N`: the result in the data set on Homo sapiens [1], with ASPC1, in the data set with Homo sapiens [3] and with Homo sapiens [4] was Active. The inhibition in vivo at 7.5 mg/kg/day in the data set with HT-1080 was found to be 21%. The inhibition entry at Trypsin [2] and at Plasma kallikrein was “Active” each time. This compound showed a concentration for half-maximal inhibition (IC50) against Trypsin [5] of more than 10 µM. Besides, in data set [6], the “inhibition (INH)” value is “Not Active”.

These data come from ChEMBL document CHEMBL4196166 (J Med Chem, 2018).
